Reference: ChEMBL document CHEMBL4699593, “Identification of 2,4-Disubstituted Imidazopyridines as Hemozoin Formation Inhibitors with Fast-Killing Kinetics and In Vivo Efficacy in the Plasmodium falciparum NSG Mouse Model” (J Med Chem, 2020)
Values after ≈ are worked out from the molar mass of the structure shown.

Columns and labels:
[1] = tested on: Plasmodium falciparum; assay: Antiplasmodial activity against multidrug-resistant asexual blood stage Plasmodium falciparum K1 strain assessed as reduction in parasite growth after 72 hrs by NBT reagent based LDH assay; assay type: functional, organism-based; settings: K1, 72 h
Outline: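 Asexual blood-stage K1 (multidrug-resistant) parasites were read out by the parasite lactate dehydrogenase (pLDH) assay. […] Most individual values varied less than 2× (maximum 3×).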

[2] = Aqueous solubility of compound in phosphate buffer saline at pH 6.5 incubated for 20 hrs under shaking condition by shake-flask method based HPLC-DAD analysis; assay type: physicochemical; settings: phosphate buffered saline
Outline: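 Equilibrium aqueous solubility was measured at pH 6.5 using a miniaturized shake-flask method.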

[3] = tested on: Plasmodium falciparum; assay: Antiplasmodial activity against multidrug-sensitive asexual blood stage Plasmodium falciparum NF54 strain assessed as reduction in parasite growth after 72 hrs by NBT reagent based LDH assay; assay type: functional, organism-based; settings: NF54, 72 h
[4] = tested on: CHO; assay: Cytotoxicity against CHO cells assessed as reduction in cell viability by MTT assay; assay type: cell-based, Cricetulus griseus; settings: chinese hamster
Outline: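 Cytotoxicity was measured in Chinese hamster ovary (CHO) cells and reported as CC50. The selectivity index is CC50 divided by NF54 IC50.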

[5] = biological target: Voltage-gated inwardly rectifying potassium channel KCNH2 (Homo sapiens, UniProt Q12809); assay: Inhibition of human ERG by patch clamp method
[6] = Selectivity index, ratio of CC50 for cytotoxicity against CHO cells assessed as reduction in cell viability to IC50 for antiplasmodial activity against multidrug-sensitive Plasmodium falciparum NF54 assessed as reduction in parasite growth; assay type: toxicity, cell-based; settings: hamster, read-out: Ratio CC50/IC50

Sequence of Voltage-gated inwardly rectifying potassium channel KCNH2 (Q12809 whole entry): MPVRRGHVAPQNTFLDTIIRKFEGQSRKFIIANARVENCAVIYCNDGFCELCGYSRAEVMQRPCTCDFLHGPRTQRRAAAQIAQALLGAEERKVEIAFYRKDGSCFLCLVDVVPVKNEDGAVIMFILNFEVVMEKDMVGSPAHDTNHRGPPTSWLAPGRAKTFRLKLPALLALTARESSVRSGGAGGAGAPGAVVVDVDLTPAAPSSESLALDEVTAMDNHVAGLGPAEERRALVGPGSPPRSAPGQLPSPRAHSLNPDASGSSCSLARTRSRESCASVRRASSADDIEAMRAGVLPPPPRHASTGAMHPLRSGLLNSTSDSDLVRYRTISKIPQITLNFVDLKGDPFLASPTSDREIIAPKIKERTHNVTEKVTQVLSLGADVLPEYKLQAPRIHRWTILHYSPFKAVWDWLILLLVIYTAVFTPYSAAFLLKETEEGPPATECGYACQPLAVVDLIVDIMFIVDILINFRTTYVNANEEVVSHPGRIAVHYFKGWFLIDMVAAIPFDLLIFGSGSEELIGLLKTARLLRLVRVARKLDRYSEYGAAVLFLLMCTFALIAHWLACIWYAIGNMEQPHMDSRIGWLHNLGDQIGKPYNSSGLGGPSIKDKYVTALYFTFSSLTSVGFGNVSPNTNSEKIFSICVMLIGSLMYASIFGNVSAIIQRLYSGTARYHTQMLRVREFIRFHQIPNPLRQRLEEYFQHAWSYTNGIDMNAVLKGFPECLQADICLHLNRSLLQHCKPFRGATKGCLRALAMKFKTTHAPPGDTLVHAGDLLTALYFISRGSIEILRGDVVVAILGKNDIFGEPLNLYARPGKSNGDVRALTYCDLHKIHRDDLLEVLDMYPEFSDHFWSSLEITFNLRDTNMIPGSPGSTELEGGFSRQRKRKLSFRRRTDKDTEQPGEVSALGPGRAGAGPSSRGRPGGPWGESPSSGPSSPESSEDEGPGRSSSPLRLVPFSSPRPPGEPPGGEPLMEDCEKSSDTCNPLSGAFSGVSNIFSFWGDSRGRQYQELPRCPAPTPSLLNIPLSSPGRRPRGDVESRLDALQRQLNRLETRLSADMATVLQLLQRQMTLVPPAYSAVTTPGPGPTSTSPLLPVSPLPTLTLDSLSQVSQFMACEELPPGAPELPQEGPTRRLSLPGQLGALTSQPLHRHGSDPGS

Compound | IC50 [1] | solubility thermodynamic at 20 h [2] | IC50 [3] | CC50 [4] | IC50 [5] | selectivity ratio [6]
C[C@@H]1CN(c2nccc3[nH]c(-c4ccc(F)c(F)c4)nc23)C[C@H](C)N1C | 720 nM | 50 µM (≈ 17.9 µg/mL) | 260 nM | > 50000 nM | – | –
CN1CCOC2(CCN(c3nccc4[nH]c(-c5cc(F)cc(F)c5)nc34)CC2)C1 | 320 nM | 175 µM (≈ 69.9 µg/mL) | 180 nM | 32000 nM | – | –
CN1CCN(C2CCN(c3nccc4[nH]c(-c5cc(F)cc(F)c5)cc34)CC2)CC1 | – | – | – | – | 4000 nM | –
CN1CCN(CC2CCN(c3nccc4[nH]c(-c5ccc(F)c(Cl)c5)nc34)CC2)CC1 | 25 nM | 155 µM (≈ 68.7 µg/mL) | < 12 nM | 850 nM | – | –
CN1CCN(C2CCN(c3nccc4[nH]c(-c5cccc(S(C)(=O)=O)c5)nc34)CC2)CC1 | 1500 nM | 190 µM (≈ 86.4 µg/mL) | 450 nM | > 50000 nM | – | –
O=S1(=O)CCN(CC2CCN(c3nccc4[nH]c(-c5cc(F)cc(F)c5)nc34)CC2)CC1 | – | < 5 µM | 1400 nM | > 50000 nM | – | –
Fc1ccc(-c2nc3c(N4CCN(c5ccccc5)CC4)nccc3[nH]2)cc1F | – | – | > 1000 nM | – | – | –
Fc1ccc(-c2nc3c(N4CCN5CCC4CC5)nccc3[nH]2)cc1F | 430 nM | 200 µM (≈ 71.1 µg/mL) | 79 nM | 28000 nM | – | –
Fc1cc(F)cc(-c2nc3c(N4CCC(CN5CCNCC5)CC4)nccc3[nH]2)c1 | 240 nM | 190 µM (≈ 78.4 µg/mL) | 38 nM | 20000 nM | – | –
CN1CCN(C2CCN(c3nccc4[nH]c(C5CCCC5)nc34)CC2)CC1 | – | 170 µM (≈ 62.6 µg/mL) | > 10000 nM | – | – | –
CN1CCN(C2CCN(c3nccc4[nH]c(-c5ccc(F)c(F)c5)nc34)CC2)CC1 | 220 nM | 130 µM (≈ 53.6 µg/mL) | 46 nM | 5000 nM | – | 110
Fc1ccc(-c2nc3c(N4CCOCC4)nccc3[nH]2)cc1F | – | – | 3100 nM | – | – | –
C[C@@H]1CN(c2nccc3[nH]c(-c4ccc(F)c(F)c4)nc23)C[C@H](C)N1 | 450 nM | 190 µM (≈ 65.2 µg/mL) | 76 nM | 6500 nM | – | –
Fc1ccc(-c2nc3c(C4CCNCC4)nccc3[nH]2)cc1F | – | 200 µM (≈ 62.9 µg/mL) | > 10000 nM | – | – | –
CC(C)(C)N1CCN(CC2CCN(c3nccc4[nH]c(-c5cc(F)cc(F)c5)nc34)CC2)CC1 | 47 nM | 185 µM (≈ 86.7 µg/mL) | 19 nM | 8600 nM | – | –
CN1CCN([C@H]2CC[C@H](Nc3nccc4[nH]c(-c5cc(F)cc(F)c5)nc34)CC2)CC1 | 240 nM | 200 µM (≈ 85.3 µg/mL) | 130 nM | 11000 nM | – | –
CN1CCN(CC2CCN(c3nccc4[nH]c(-c5cc(F)cc(F)c5)cc34)CC2)CC1 | 92 nM | 140 µM (≈ 59.6 µg/mL) | 14 nM | 2600 nM | 5000 nM | –
Fc1ccc(-c2nc3c(N4CCC(N5CCNCC5)CC4)nccc3[nH]2)cc1C(F)(F)F | 460 nM | 200 µM (≈ 89.7 µg/mL) | 36 nM | 34000 nM | – | –
O=C1CN(c2nccc3[nH]c(-c4ccc(F)c(F)c4)nc23)CCN1 | – | < 5 µM | > 10000 nM | – | – | –
CN1CCN(CC2CCN(c3cccc4[nH]c(-c5cc(F)cc(F)c5)nc34)CC2)CC1 | 1500 nM | 200 µM (≈ 85.1 µg/mL) | 830 nM | 22000 nM | > 30000 nM | –
CN(C)C1CCN(c2nccc3[nH]c(-c4cccc(OC(F)(F)F)c4)nc23)CC1 | 190 nM | 180 µM (≈ 73 µg/mL) | 140 nM | – | – | –
CN1CCN(CC2CCN(c3nccc4[nH]c(-c5ccc(F)c(C(F)(F)F)c5)nc34)CC2)CC1 | 17 nM | 165 µM (≈ 78.6 µg/mL) | 50 nM | 3100 nM | – | –
CN1CCN(CC2CCN(c3nccc4[nH]c(-c5cccc(C(=O)O)c5)nc34)CC2)CC1 | – | 195 µM (≈ 84.7 µg/mL) | > 10000 nM | > 50000 nM | – | –
CN1CCOC2(CCN(c3nccc4[nH]c(-c5cc(F)cc(F)c5)cc34)CC2)C1 | – | – | – | – | ≤ 3000 nM | –
CN1CCN(CC2CCN(c3nccc4[nH]c(-c5cccc(OC(F)(F)F)c5)nc34)CC2)CC1 | 12 nM | 200 µM (≈ 94.9 µg/mL) | < 20 nM | 950 nM | – | 47
Fc1cc(F)cc(-c2nc3c(N4CCC(CN5CCOCC5)CC4)nccc3[nH]2)c1 | 390 nM | 25 µM (≈ 10.3 µg/mL) | 290 nM | > 50000 nM | – | –
NC1CCN(c2nccc3[nH]c(-c4ccc(F)c(F)c4)nc23)CC1 | 910 nM | 200 µM (≈ 65.9 µg/mL) | 110 nM | 8200 nM | – | –

Compound | IC50 [1] | solubility thermodynamic at 20 h [2] | IC50 [3] | CC50 [4] | IC50 [5] | selectivity ratio [6]
CN1CCN(CC2CCN(c3ncnc4[nH]c(-c5cc(F)cc(F)c5)nc34)CC2)CC1 | – | 55 µM (≈ 23.5 µg/mL) | 1800 nM | – | – | –
CN1CCN(CC2CCN(c3nccc4[nH]c(-c5cccc(OCCN)c5)nc34)CC2)CC1 | – | 200 µM (≈ 89.9 µg/mL) | 2200 nM | – | – | –
CN1CCCN(c2nccc3[nH]c(-c4cc(F)cc(F)c4)nc23)CC1 | – | – | – | – | 400 nM | –
Fc1ccc(-c2nc3c(N4CCNCC4)nccc3[nH]2)cc1F | 970 nM | 150 µM (≈ 47.3 µg/mL) | 170 nM | 8100 nM | 3400 nM | –
Fc1cc(F)cc(-c2nc3c(N4CCC(CN5CCN(CC(F)(F)F)CC5)CC4)nccc3[nH]2)c1 | 160 nM | 180 µM (≈ 89 µg/mL) | 75 nM | 40000 nM | ≤ 3000 nM | –
NCC1CCN(c2nccc3[nH]c(-c4cccc(OC(F)(F)F)c4)nc23)CC1 | 190 nM | 200 µM (≈ 78.3 µg/mL) | 68 nM | 2900 nM | – | –
Fc1ccc(-c2nc3c(N4CCN(CC(F)(F)F)CC4)nccc3[nH]2)cc1F | – | 10 µM (≈ 3.97 µg/mL) | 2300 nM | 39000 nM | – | –
CN1CCN(C[C@H]2CCCN(c3nccc4[nH]c(-c5cc(F)cc(F)c5)nc34)C2)CC1 | 170 nM | 200 µM (≈ 85.3 µg/mL) | 73 nM | 7900 nM | – | –
CN1CCN(CC2CCN(c3nccc4[nH]c(C5CCCC5)nc34)CC2)CC1 | – | < 5 µM | 9300 nM | – | – | –
CN1CCN(CC2CCN(c3nccc4[nH]c(-c5cc(F)cc(C(F)(F)F)c5)nc34)CC2)CC1 | 89 nM | 165 µM (≈ 78.6 µg/mL) | 54 nM | 3100 nM | – | –
CN1CCN(C2CCN(c3nccc4[nH]c(-c5ccc(F)c(C(F)(F)F)c5)nc34)CC2)CC1 | 80 nM | 195 µM (≈ 90.2 µg/mL) | 58 nM | 4800 nM | – | –
CN1CCN(CC2CCN(c3nccc4[nH]c(-c5ccc(F)c(F)c5)nc34)CC2)CC1 | 27 nM | 195 µM (≈ 83.2 µg/mL) | < 20 nM | 7400 nM | – | 370
CN1CCN(CC2CCN(c3nccc4c3nc(-c3cc(F)cc(F)c3)n4C)CC2)CC1 | – | 150 µM (≈ 66.1 µg/mL) | > 3000 nM | – | – | –
OCCN1CCN(c2nccc3[nH]c(-c4ccc(F)c(F)c4)nc23)CC1 | 1400 nM | 95 µM (≈ 34.1 µg/mL) | 570 nM | – | – | –
CN1CCN(CC2CCN(c3nccc4[nH]c(-c5cccc(C(=O)N(C)C)c5)nc34)CC2)CC1 | – | 180 µM (≈ 83.1 µg/mL) | 1000 nM | > 50000 nM | – | –
CN1CCN(C2CCN(c3nccc4[nH]c(-c5cccc(C#N)c5)nc34)CC2)CC1 | 580 nM | – | 110 nM | 16000 nM | – | –
CN1CCN(C(=O)C2CCN(c3nccc4[nH]c(-c5ccc(F)c(F)c5)nc34)CC2)CC1 | 380 nM | 200 µM (≈ 88.1 µg/mL) | 100 nM | > 50000 nM | 12000 nM | –
COC(=O)c1cccc(-c2nc3c(N4CCC(N5CCN(C)CC5)CC4)nccc3[nH]2)c1 | 280 nM | – | 79 nM | 34000 nM | – | –
CN1CCN([C@H]2CC[C@@H](Nc3nccc4[nH]c(-c5cc(F)cc(F)c5)nc34)CC2)CC1 | 310 nM | 200 µM (≈ 85.3 µg/mL) | 160 nM | 14000 nM | – | –
Fc1ccc(-c2nc3c(N4CCN5CCCC5C4)nccc3[nH]2)cc1F (centres undefined) | 480 nM | 120 µM (≈ 42.6 µg/mL) | 220 nM | 32000 nM | – | –
Fc1cc(F)cc(-c2nc3c(N4CCC(CN5CCC(F)(F)CC5)CC4)nccc3[nH]2)c1 | 310 nM | < 5 µM | 200 nM | 26000 nM | – | –
CN1CCN(CC2CCN(c3ccnc4[nH]c(-c5cc(F)cc(F)c5)nc34)CC2)CC1 | – | < 5 µM | 530 nM | – | – | –
Fc1ccc(-c2nc3c(N4CCCNCC4)nccc3[nH]2)cc1F | 1000 nM | 165 µM (≈ 54.3 µg/mL) | 210 nM | 7200 nM | – | –
CN1CCN(c2nccc3[nH]c(-c4cccc(OC(F)(F)F)c4)nc23)CC1 | – | – | 490 nM | – | – | –
CN1CCN(C2CCN(c3nccc4[nH]c(-c5cccc(OC(F)(F)F)c5)nc34)CC2)CC1 | 91 nM | 190 µM (≈ 87.5 µg/mL) | 64 nM | 3000 nM | – | 47
CN1CCN(C[C@@H]2CCCN(c3nccc4[nH]c(-c5cc(F)cc(F)c5)nc34)C2)CC1 | 130 nM | 145 µM (≈ 61.8 µg/mL) | 28 nM | 3200 nM | – | –
